# Screening results: PubChem BioAssay, Sanford-Burnham Center for Chemical Genomics
# SENP6 inh: blocks the human protease SENP6; inhibition, % at 10 µM; Recombinant SENP6 catalytic domain, aminoluciferin luminescence; Q9GZR1; actives 1.8% (n = 330,000);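 active means inhibition above about 50% at the single tested dose, limit read from the data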
# SENP7 block: SENP7 protease inhibition. Q9BQF6. recombinant SENP7, Z-RLRGG-aminoluciferin luminescence, 40 min. inhibition, % at 5 µM. actives 1.5% (n = 330,000). AID 434973;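 active means inhibition above about 50% at the single test dose, limit read from the data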
# Target sequence (Q9BQF6 706-1050 limits assumed): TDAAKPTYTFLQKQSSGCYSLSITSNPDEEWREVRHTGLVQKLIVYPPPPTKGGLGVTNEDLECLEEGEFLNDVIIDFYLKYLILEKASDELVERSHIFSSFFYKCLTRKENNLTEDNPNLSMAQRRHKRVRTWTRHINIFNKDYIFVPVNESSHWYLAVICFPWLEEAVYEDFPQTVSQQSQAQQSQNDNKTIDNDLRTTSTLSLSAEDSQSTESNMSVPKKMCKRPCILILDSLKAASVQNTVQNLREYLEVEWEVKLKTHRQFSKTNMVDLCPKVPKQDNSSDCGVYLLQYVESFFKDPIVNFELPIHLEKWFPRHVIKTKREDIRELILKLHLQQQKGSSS
# SENP1 FRET inh: blocks the human SENP1 SUMO protease catalytic domain | Q9P0U3 | inhibition, % at 10 µM | actives 0.21% (n = 360,000) | recombinant SENP1 catalytic domain, CyPet-SUMO1-YPet FRET cleavage;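 active means inhibition at least 30% at 10 µM, raw YFP signal under a set limit, fluorescence ratio 0.5 to 1.5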
#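 Test system: hSENP1 catalytic domain, recombinant; Amount: 20 pM final SENP1 enzyme; Medium: Tris pH 8 buffer plus EDTA, NaCl, BME, BSA, NP40, catalase; Schedule: 50 min enzyme reaction, room temperature, light-protected; Technique: FRET fluorescence in CFP and YFP emission channels; Controls: no-enzyme wells low, DMSO-plus-enzyme wells high control.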
# SENP8 block-1: SENP8 protease inhibition; Q96LD8; actives 1.2% (n = 330,000); inhibition, % at 10 µM; purified SENP8, Z-RLRGG-aminoluciferin cleavage, luminescence; in the data active means inhibition above about 50%
# Target sequence (Q96LD8 whole entry, looked up): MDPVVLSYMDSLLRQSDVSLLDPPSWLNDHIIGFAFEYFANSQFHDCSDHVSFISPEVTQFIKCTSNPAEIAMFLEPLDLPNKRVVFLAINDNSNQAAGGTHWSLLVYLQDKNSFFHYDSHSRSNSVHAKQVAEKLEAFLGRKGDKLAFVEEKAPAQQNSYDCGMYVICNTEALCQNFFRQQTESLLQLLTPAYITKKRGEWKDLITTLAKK
# SENP8 block-2: SENP8 (human) protease inhibition; Q96LD8; recombinant SENP8, Nedd8 substrate fluorescence; inhibition, % at 20 µM; actives 0.64% (n = 360,000); AID 602440; in the data active means inhibition mostly above about 40%, no sharp cut-off; inactive means mostly below about 27%
# SENP1 conf: confirmation of human SENP1 SUMO protease inhibitors; shares compounds with SENP1 FRET inh; recombinant SENP1, CyPet-SUMO1-YPet FRET cleavage; inhibition, % at 10 µM; actives 34% (n = 520); AID 651678; in the data active means inhibition mostly above about 35%, no sharp cut-off; inactive means mostly below about 32%
# SENP1 kinetic: SENP1 (human) inhibition, kinetic confirmation; shares compounds with SENP1 FRET inh; recombinant SENP1, CyPet-SUMO1-YPet FRET kinetic cleavage; inhibition, % at 10 µM; actives 26% (n = 520); AID 651690; in the data active means inhibition mostly above about 32%, no sharp cut-off; inactive means mostly below about 29%
# A number is an active result; . = inactive; / = not tested or not shown. A selection: hits, their analogues and other compounds. The true share with any hit is near 2.5%.
SMILES,SENP6 inh,SENP7 block,SENP1 FRET inh,SENP8 block-1,SENP8 block-2,SENP1 conf,SENP1 kinetic
O=CN1Cc2[nH]c3ccccc3c2N(c2ccc(Cl)cc2)C1=O,.,.,31,.,.,.,.
COc1nc(-c2ccccc2)ccc1-c1noc(-c2ccccc2F)n1,.,.,.,.,.,/,/
CCOc1cc(N2CCOCC2)c(OCC)cc1NC(=O)CCS(=O)(=O)c1ccc(Cl)cc1,.,.,37,.,.,.,.
O=c1[nH]c2cc3ccccc3cc2nc1-c1nnnn1Cc1ccccc1,/,/,41,/,.,80,50
Cc1ccc(-c2nc(N/N=C/c3cccc([N+](=O)[O-])c3)c3ccccc3n2)cc1,.,.,31,.,.,.,.
COC(=O)c1ccc(-c2nc(O)c(C)s2)cc1,.,.,41.0,.,.,86.7,56.2
Cc1cc(C)nc(Nc2nc(C(N)c3ccccc3)cs2)n1 (stereo not given),/,/,.,/,.,/,/
Cc1ccccc1N1Cc2ccccc2C1=O,/,/,.,/,.,/,/
N#C/C(C(=O)N1CCOCC1)=C1/SC(Cc2ccccc2)C(=O)N1c1ccccc1 (stereo not given),.,.,37,.,.,.,.
O=C(Nc1cc2c(cc1Cl)-c1ccc([N+](=O)[O-])cc1C2=NO)C(F)(F)F,/,/,85,/,.,57,36
CC(Sc1ccc(Cl)cc1)C(=O)NNC(=O)c1ccccc1O (stereo not given),.,.,.,.,.,/,/
Cc1cnc(C(=O)Nc2ccccc2-c2ccc(C)o2)cn1,.,.,40,.,.,.,.
Clc1cccc(Cl)c1C[n+]1ccc2ccccc2c1,.,.,67.6,.,.,.,.
Cc1ccccc1-c1cc(C(=O)NCc2cccc(C(F)(F)F)c2)n(CC2CC(c3cccnc3)=NO2)n1 (stereo not given),.,.,.,.,.,/,/
Cc1ccc2c(c1)C(=C(C#N)C#N)CCN2,/,/,36.0,/,.,51.5,32.7
c1ccc(CNCc2ccco2)cc1,.,.,.,.,.,/,/
C=CCOc1c(Br)cc(/C=C2/NC(=S)N(C(C)=O)C2=O)cc1OC,.,.,54.6,.,.,39.6,56.5
Nc1c2c(nc3cccc(Cl)c13)N(c1ccccc1)CC2,.,.,55,.,.,.,.
Cc1nn(CC(=O)NCc2cc3ccccc3[nH]2)c(C)c1[N+](=O)[O-],.,.,.,.,.,/,/
O=c1c2ccccc2nc(/C=C/c2cc(Br)ccc2O)n1CCO,.,.,75.9,.,.,83.6,45.0
COc1c(O)cccc1[C@H](O)C1CCN(CCc2ccc(F)cc2)CC1,.,.,30,.,.,.,.
CC1Nc2ccc(C(=O)NC3CCCCC3)cc2NC1=O (stereo not given),.,.,40.7,.,.,.,.
Cc1nc2ccc(NS(=O)(=O)c3ccc(Br)cc3)cc2s1,.,.,41,.,.,.,.
CCN1C(=O)c2cccc3c(NC(=O)c4cccc(N5C(=O)CCC5=O)c4)ccc1c23,.,.,57.8,.,.,43.5,.
COc1ccc(/C=N/N2C(=O)CSC2=S)cc1Br,.,.,40,.,.,46,31
SMILES,SENP6 inh,SENP7 block,SENP1 FRET inh,SENP8 block-1,SENP8 block-2,SENP1 conf,SENP1 kinetic
CCOC(=O)c1c2c3c(c(Cl)ccc3[nH]c1=O)C(=O)c1ccccc1-2,.,.,57.3,.,.,40.0,.
Nc1c(-c2ccc(F)c(F)c2)nc2ncccn12,/,/,.,/,.,/,/
CCn1c(SCC(=O)N2CCC(C)CC2)nc2c(c1=O)SC(C)C2 (stereo not given),.,.,.,.,.,/,/
Cn1cnc(C(=O)NCc2ccc(CNC(=O)OC(C)(C)C)cc2)c1C(=O)NCc1ccc(CNC(=O)OC(C)(C)C)cc1,.,.,.,.,.,/,/
Cc1cccc(NC(=O)c2ccc(NCCc3ccccc3)c([N+](=O)[O-])c2)c1,.,.,85.9,.,.,.,.
Cc1nc2cc(NCc3ccc(Cl)cc3)ccc2n1C,.,.,31,.,.,.,.
COc1cccc(-n2sc3c(c2=S)-c2cc(OC)ccc2NC3(C)C)c1,.,.,.,.,.,/,/
CC(=O)Nc1cc(-c2ccccc2CN(C)C)cn2c(-c3ccc(C(C)=O)cc3)cnc12,/,/,.,/,.,/,/
CCOC(=O)c1sc(N=NC2=C(O)CC(C)(C)CC2=O)c(C(=O)OCC)c1C,.,.,56,.,.,.,.
CCN(CC(=O)Nc1ccc(NC(C)=O)cc1)C(=O)CSc1ncnc2sc(C)c(C)c12,.,.,41,.,.,89,68
O=C(O)c1ccc(/C=N/Nc2ccc(S(=O)(=O)N3CCCC3)cc2[N+](=O)[O-])cc1,.,.,.,.,.,/,/
COC(=O)/C=C1\S/C(=N/NC(=O)c2ccc(OC)cc2)NC1=O,.,.,53.9,.,.,.,.
O=C(C[n+]1cc(Br)cc2ccccc21)c1ccc(Br)cc1,.,.,52,.,.,.,.
COc1ccc(C2=Nc3ccccc3N(C(=O)c3cnccn3)C2C(=O)NC2CCCC2)cc1 (stereo not given),/,/,.,/,.,/,/
Cc1ccc2cc(/C=C(\C#N)C(N)=O)c(N3CCCCC3)nc2c1,.,.,75,.,.,50,39
O=C1CC[C@@H]2C[C@@]3(C[C@@H]4CCN1[C@H]24)Nc1cc([N+](=O)[O-])ccc1NC3=NCc1ccccc1,/,/,55,/,.,42,.
Cc1ccccc1C(=O)Nc1cc(C(F)(F)F)ccc1-n1cncn1,.,.,.,.,.,/,/
O=C(C[n+]1cc(Br)cc2ccccc21)c1ccc(Cl)cc1,.,.,44,.,.,.,.
CCOC(=O)C1=CCC(c2cccc(C)c2)N(S(=O)(=O)c2ccc(C)cc2)C1 (stereo not given),/,/,.,/,.,/,/
CCN(CC)c1ccc2cc(-c3nc4ccccc4n3C)c(=O)oc2c1,/,/,.,/,.,/,/
COc1cc(/C=C2/SC(=S)N(CC(=O)O)C2=O)ccc1OC(=O)c1ccco1,.,.,32,.,.,84,65
Cc1ccc(C)c(NC(=O)CCN2CCN(c3ccccc3F)CC2)c1,.,.,.,.,.,/,/
O=C1CN(C(=O)COC(=O)CCc2ccccc2O)c2ccccc2N1,.,.,.,.,.,/,/
Cc1cc(NC(=O)c2ccc(F)c(S(=O)(=O)N3CCCCC3)c2)no1,.,.,.,.,.,/,/
O=C(NCc1ccncc1)/C(=C/c1cccc([N+](=O)[O-])c1)NC(=O)c1ccccc1,.,.,.,.,.,/,/
Cc1ccccc1NCC(=O)N/N=C/c1c(C)c(C(=O)c2ccc(Cl)cc2)n2ccccc12,.,.,.,.,.,/,/
COc1ccccc1C(=O)O/N=C1/CCCc2c1ccc(OC)c2[N+](=O)[O-],.,.,.,.,.,/,/
O=C(c1ccc(-c2nc3ccccc3s2)o1)N1CCN(c2ccccc2O)CC1,.,.,.,.,.,/,/
